Results taken from ChEMBL document CHEMBL1123133, “1H-2-Benzopyran-1-one derivatives, microbial products with pharmacological activity. Conversion into orally active derivatives with antiinflammatory and antiulcer activities” (J Med Chem, 1985).

Tests used:
Rattus norvegicus [1] = assay: Concentration detected in blood of rat 3 hr after an oral dose of 200 mg/kg; ND is Not Detected; format: ADME, organism-based; design: dose 200 mg/kg, route oral; conditions: in vivo
Procedure, shortened: (§1)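 Male Wistar rats (120–160 g), 5–7 per group, fasted 24 h, given 200 mg/kg orally as aqueous HCl salt formulation (drug/glycerin/HCO-60 1/12/0.05 by weight). Jugular blood taken under ether at 1 or 3 h into citric acid; plasma deproteinized with ethanol (acetone for 5d) and analysed by C18 HPLC at 254 nm. Values recovery-corrected, mean of 6–7 rats.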

Rattus norvegicus [2] = assay: Concentration 1 detected in blood of rat 1 hr after an oral dose of 200 mg/kg of the compound; ND is Not Detected.; format: ADME, organism-based; design: dose 200 mg/kg, route oral; conditions: in vivo; procedure, shortened: as §1
Rattus norvegicus [3] = assay: % recovery from whole blood of 7 wistar rats after an oral dose of the compound; format: ADME, organism-based; conditions: in vivo
Rattus norvegicus [4] = assay: Gastroprotective activity as % protection against stress ulcers in 5 rats after an intraperitoneal dose of 12.5 mg/kg; format: functional
Procedure, shortened: (§2)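 Stress ulcer by restraint and water immersion: male Wistar rats (160–180 g), fasted 24 h, given test compound po or ip as HCl salt in aqueous glycerin/HCO-60 formulation (1/12/0.05 by weight). Vehicle-only controls. After 1 h, restrained in net cage and immersed in 21 °C water for 6 h. Percent ulcer inhibition calculated; five rats per dose.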

Rattus norvegicus [5] = assay: Gastroprotective activity as % protection against stress ulcers in 5 rats after an intraperitoneal dose of 25 mg/kg; format: functional; procedure, shortened: as §2
Rattus norvegicus [6] = assay: Gastroprotective activity as % protection against stress ulcers in 5 rats after an intraperitoneal dose of 50 mg/kg; format: functional; procedure, shortened: as §2
Rattus norvegicus [7] = assay: Gastroprotective activity as % protection against stress ulcers in 5 rats after an oral dose of 100 mg/kg; format: functional; procedure, shortened: as §2
Rattus norvegicus [8] = assay: Gastroprotective activity as % protection against stress ulcers in 5 rats after an oral dose of 25 mg/kg; format: functional; procedure, shortened: as §2
Rattus norvegicus [9] = assay: Gastroprotective activity as % protection against stress ulcers in 5 rats after an oral dose of 50 mg/kg; format: functional; procedure, shortened: as §2
Rattus norvegicus [10] = assay: Concentration 6e detected in blood of rat 1 hr after an oral dose of 200 mg/kg of the compound; format: ADME, organism-based; design: dose 200 mg/kg, route oral; conditions: in vivo; procedure, shortened: as §1
Rattus norvegicus [11] = assay: Concentration 6e detected in blood of rat 3 hr after an oral dose of 200 mg/kg of the compound; format: ADME, organism-based; design: dose 200 mg/kg, route oral; conditions: in vivo; procedure, shortened: as §1
Rattus norvegicus [12] = assay: Concentration 1 detected in blood of rat 1 hr after an oral dose of 200 mg/kg; ND is Not Detected.; format: ADME, organism-based; design: dose 200 mg/kg, route oral; conditions: in vivo; procedure, shortened: as §1
Rattus norvegicus [13] = assay: Concentration 1 detected in blood of rat 3 hr after an oral dose of 200 mg/kg; ND is Not Detected.; format: ADME, organism-based; design: dose 200 mg/kg, route oral; conditions: in vivo; procedure, shortened: as §1
Rattus norvegicus [14] = assay: Concentration 5e detected in blood of rat 1 hr after an oral dose of 200 mg/kg of the compound; format: ADME, organism-based; design: dose 200 mg/kg, route oral; conditions: in vivo; procedure, shortened: as §1
Rattus norvegicus [15] = assay: Concentration 5e detected in blood of rat 3 hr after an oral dose of 200 mg/kg of the compound; format: ADME, organism-based; design: dose 200 mg/kg, route oral; conditions: in vivo; procedure, shortened: as §1
[16] = Solubility in water, tested as a HCl salt; format: physicochemical; conditions: read-out: S
Procedure, shortened: (§3)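 HCl salts suspended in excess in water or 10 mM phosphate buffer pH 7.5, sonicated 10 min at 20 °C to saturation, centrifuged; supernatant quantified by HPLC.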

[17] = Lipid solubility measured as chloroform-water partition coefficient; format: physicochemical
Procedure, shortened: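 Partition between chloroform and 10 mM phosphate buffer pH 7.5 (1:1 volume); drug at 1 mg/mL initially in aqueous phase, shaken 20 min at 20 °C, centrifuged, both phases quantified by HPLC. HCl salts used.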

Rattus norvegicus [18] = assay: % recovery of the compound, compound 1 and compound 6a from whole blood of 7 wistar rats after an oral dose of the compound; format: ADME, organism-based; conditions: in vivo
[19] = Solubility in phosphate buffer, tested as a HCl salt; format: physicochemical; procedure, shortened: as §3
[20] = Concentration detected in blood of rat 1 hr after an oral dose of 200 mg/kg; format: ADME, organism-based; design: dose 200 mg/kg, route oral; procedure, shortened: as §1
[21] = Concentration detected in blood of rat 3 hr after an oral dose of 200 mg/kg of the compound; format: ADME, organism-based; design: dose 200 mg/kg, route oral; procedure, shortened: as §1
Rattus norvegicus [22] = assay: % recovery 1 from whole blood of 7 wistar rats after an oral dose of the compound; format: ADME, organism-based; conditions: in vivo
Cavia porcellus = assay: Antiinflammatory activity evaluated as Minimum effective oral dose that inhibits dextran UV erythema in guinea pig; format: functional
Rattus norvegicus [23] = assay: Antiinflammatory activity evaluated as Minimum effective oral dose that inhibits bradykinin paw edema in rat; format: functional
Rattus norvegicus [24] = assay: Antiinflammatory activity evaluated as Minimum effective oral dose that inhibits carrageenan paw edema in rat; format: functional
Rattus norvegicus [25] = assay: Antiinflammatory activity evaluated as Minimum effective oral dose that inhibits dextran paw edema in rat; format: functional
Rattus norvegicus [26] = assay: Antiinflammatory activity evaluated as Minimum effective oral dose that inhibits adjuvant arthritis in rats; format: functional
Procedure, shortened: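 Adjuvant arthritis: male Sprague-Dawley rats (180–200 g), 8–10 per group, injected in right hind paw with Mycobacterium butyricum powder in corn oil (0.6 mg/0.1 mL). Oral dosing started 1 h after adjuvant, then daily for 18 days; observed 28 days. Minimum effective dose recorded.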

Compound | Protection (Rattus norvegicus [4]) [%] | Protection (Rattus norvegicus [5]) [%] | Protection (Rattus norvegicus [6]) [%] | Protection (Rattus norvegicus [7]) [%] | Protection (Rattus norvegicus [8]) [%] | Protection (Rattus norvegicus [9]) [%] | P [17] | other results
CC(C)C[C@H](NC(=O)[C@@H](O)[C@@H](O)[C@@H](N)CC(=O)O)[C@@H]1Cc2cccc(O)c2C(=O)O1 | 78 | 100 | 94 | 17 | 0 | 0 | – | Concentration (Rattus norvegicus [1]): Not detected; Concentration (Rattus norvegicus [2]): Not detected; Recovery (Rattus norvegicus [3]): 50%
CCCCCNC1CC(=O)OC1C(O)C(=O)NC(CC(C)C)C1Cc2cccc(O)c2C(=O)O1 (stereo not given) | – | 56 | 44 | 56 | 44 | 33 | 1900 | Concentration (Rattus norvegicus [10]): 800 ng/mL; Concentration (Rattus norvegicus [11]): 600 ng/mL; Concentration (Rattus norvegicus [12]): Not detected; Concentration (Rattus norvegicus [13]): Not detected; Concentration (Rattus norvegicus [14]): 1200 ng/mL; Concentration (Rattus norvegicus [15]): 800 ng/mL; solubility [16]: 7300 µg/mL; Recovery (Rattus norvegicus [18]): 50%; solubility [19]: 330 µg/mL
CC(C)C[C@H](NC(=O)C(O)C1OC(=O)CC1N)[C@@H]1Cc2cccc(O)c2C(=O)O1.Cl (stereo not given in full) | 66 | 83 | 83 | 78 | 44 | 66 | – | concentration at 1 h [20]: 800 ng/mL; concentration at 3 h [21]: 600 ng/mL; Recovery (Rattus norvegicus [22]): 50%
COc1ccc2c(c1)c(CC(=O)O)c(C)n2C(=O)c1ccc(Cl)cc1 [INDOMETHACIN] | – | – | – | – | – | – | – | ED50 (Cavia porcellus): < 6 mg/kg; ED50 (Rattus norvegicus [23]): > 25 mg/kg; ED50 (Rattus norvegicus [24]): 1.3 mg/kg; ED50 (Rattus norvegicus [25]): > 25 mg/kg; EDmin (Rattus norvegicus [26]): 3 mg/kg
CNCC(=O)O [SARCOSINE] | – | – | – | – | – | – | < 0.03 | –
Cn1cnc2c1c(=O)[nH]c(=O)n2C [THEOBROMINE] | – | – | – | – | – | – | 0.1 | –
